According to publication PMC6438620 (Bioorganic & medicinal chemistry letters, 2018):

How the values were obtained:
Toxicity in mice = conditions: mouse, in vivo
Procedure, shortened: (§1)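 Female C57BL6 mice were dosed with test compound at 5 mg/kg i.p. once daily for seven consecutive days and sacrificed 24 h after the last injection. Blood clinical chemistry covered electrolytes, minerals, total protein, albumin, globulin, A/G ratio, BUN, ALT, AST, GLDH, ALP, bilirubin, amylase and creatine kinase.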

[1] = Tissue distribution by LC-MS/MS after 7-day i.p. treatment; conditions: 5 mg/kg i.p. daily for 7 days, 24 h after last injection
D4 dopamine receptor = target: T1, D4 dopamine receptor (Homo sapiens, UniProt P21917); experiment: PDSP primary binding and radioligand binding
T1 sequence (P21917 1-419): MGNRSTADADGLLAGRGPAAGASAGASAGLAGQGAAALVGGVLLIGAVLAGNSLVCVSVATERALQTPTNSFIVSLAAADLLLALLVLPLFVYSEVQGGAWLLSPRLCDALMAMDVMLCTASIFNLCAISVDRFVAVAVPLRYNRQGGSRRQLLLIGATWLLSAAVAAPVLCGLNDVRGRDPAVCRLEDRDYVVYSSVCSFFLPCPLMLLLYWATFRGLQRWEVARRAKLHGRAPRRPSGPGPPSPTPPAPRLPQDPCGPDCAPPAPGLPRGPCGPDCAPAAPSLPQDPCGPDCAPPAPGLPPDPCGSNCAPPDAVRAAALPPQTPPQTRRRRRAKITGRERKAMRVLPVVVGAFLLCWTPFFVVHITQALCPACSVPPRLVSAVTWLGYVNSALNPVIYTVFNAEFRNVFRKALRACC

[2] = tested on: LLC luc and MDA MB-231 cell lines; experiment: MTT colorimetric cytotoxicity assay, values given over both cell lines; conditions: for Cytotoxic activity compared with penfluridol: MTT, LLC luc and MDA MB-231
[3] = Clinical chemistry analysis of blood samples; assay type: in vivo, C57BL6 mice; conditions: 5 mg/kg, daily i.p. dosing for 7 days, n = 5
Procedure, shortened: as §1

[4] = target: H2 (histamine receptor 2) (Homo sapiens, UniProt P25021); experiment: PDSP primary binding and radioligand binding
H2 (histamine receptor 2), sequence (P25021 whole entry): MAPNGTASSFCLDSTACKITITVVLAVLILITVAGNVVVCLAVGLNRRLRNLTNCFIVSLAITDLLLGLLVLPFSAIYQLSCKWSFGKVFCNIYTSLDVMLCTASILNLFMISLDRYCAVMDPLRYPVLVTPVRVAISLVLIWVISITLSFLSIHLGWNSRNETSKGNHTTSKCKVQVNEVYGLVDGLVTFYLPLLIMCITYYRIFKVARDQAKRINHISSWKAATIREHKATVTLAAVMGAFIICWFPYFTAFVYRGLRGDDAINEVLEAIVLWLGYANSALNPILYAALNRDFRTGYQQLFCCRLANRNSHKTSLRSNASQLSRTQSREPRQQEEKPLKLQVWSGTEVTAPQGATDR

[5] = target: H1 (histamine receptor 1) (Homo sapiens, UniProt P35367); experiment: PDSP primary binding and radioligand binding
H1 (histamine receptor 1), sequence (P35367 whole entry): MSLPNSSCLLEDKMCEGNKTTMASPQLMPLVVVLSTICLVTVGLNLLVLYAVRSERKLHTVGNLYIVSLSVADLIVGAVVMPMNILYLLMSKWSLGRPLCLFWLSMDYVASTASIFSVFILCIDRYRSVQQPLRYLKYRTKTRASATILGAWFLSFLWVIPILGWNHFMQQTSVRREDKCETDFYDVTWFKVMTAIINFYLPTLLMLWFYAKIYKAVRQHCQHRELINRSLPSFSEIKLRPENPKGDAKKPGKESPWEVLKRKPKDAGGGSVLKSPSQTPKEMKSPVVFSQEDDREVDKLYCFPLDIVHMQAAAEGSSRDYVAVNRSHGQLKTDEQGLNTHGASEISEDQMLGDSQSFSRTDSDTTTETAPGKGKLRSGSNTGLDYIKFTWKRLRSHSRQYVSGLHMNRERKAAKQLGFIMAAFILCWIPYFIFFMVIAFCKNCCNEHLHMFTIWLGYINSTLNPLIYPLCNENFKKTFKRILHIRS

serotonin receptors = experiment: PDSP binding at serotonin receptor subtypes

| SMILES | Toxicity in mice (Toxicity in mice) | Distribution pattern: accumulation of the drug [1] | Cytotoxic activity compared with penfluridol [2] | Alkaline phosphatase (ALP) levels [3] | Blood urea nitrogen (BUN) levels [3] | Glutamate dehydrogenase (GLDH) [3] | Inhibition at some serotonin receptors (serotonin receptors; primary binding) | also measured |
| --- | --- | --- | --- | --- | --- | --- | --- | --- |
| OC1(c2ccc(Cl)c(C(F)(F)F)c2)CCN(CCCCC(c2ccc(F)cc2)c2ccc(F)cc2)CC1 [8a] | no toxicity in mice | predominantly in the adipose tissue and lungs | – | – | – | – | – | Level of the drug in the brain relative to penfluridol [1]: higher level of the drug in the brain relative to penfluridol; Ki (D4 dopamine receptor): 25 nM |
| OC1(c2ccc(Cl)c(C(F)(F)F)c2)CCN(CCCC(c2ccccc2)c2ccccc2)CC1 [8b] | – | – | reduced activity | – | – | – | – | – |
| COc1ccc(N(CCCCN2CCC(O)(c3ccc(Cl)c(C(F)(F)F)c3)CC2)c2ccc(OC)cc2)cc1 [8c] | no toxicity in mice | – | – | None of these changes was observed | None of these changes was observed | None of these changes was observed | – | Concentration of the drug in all tested samples (plasma, brain, lungs, adipose tissue) [1]: lower concentration of the drug in all tested samples |
| OC1(c2ccc(Cl)c(C(F)(F)F)c2)CCN(CCCCN(c2ccc(F)cc2)c2ccc(F)cc2)CC1 [11b] | – | – | – | – | – | – | 50–80% | Activity at H2 receptor [4]: abolished activity; Activity at H1 receptor [5]: abolished activity; Change of Ki values compared to penfluridol (serotonin receptors; other serotonin receptor subtypes): 3–16 fold; Inhibition levels at other serotonin receptor subtypes (serotonin receptors; primary binding, other serotonin receptor subtypes): > 90% |
| OC1(c2ccc(Cl)c(C(F)(F)F)c2)CCN(CCCCCc2ccc(F)cc2)CC1 [compound 13] | – | – | reduced activity | – | – | – | – | – |
| OC1(c2ccc(Cl)c(C(F)(F)F)c2)CCN(CCCC(c2ccc(F)cc2)c2ccc(F)cc2)CC1 [penfluridol, reference compound] | – | predominantly in the adipose tissue and lungs | – | decreased ALP levels | decreased BUN levels | increased GLDH | 95–100% | IC50 ([2]; Homo sapiens, MDA-MB-231, read-out: IC50 (cytotoxicity, MTT)): 4300 to 5100 nM |
